Test results: ChEMBL document CHEMBL5214977, “Discovery and Optimization of Quinoline Analogues as Novel Potent Antivirals against Enterovirus D68” (J Med Chem, 2022)

How the values were obtained:
[1] = tested on: RD; test: Cytotoxicity against human RD cells assessed as inhibition of cell viability by measuring ATP level incubated for 72 hrs by cell titer-glo luminescent cell viability assay; type: functional
Outline: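 Uninfected RD cells seeded at 1.5 × 10^4/well and grown 24 h, then exposed to compound in 3-fold dilutions (0.01–200 μM), with DMSO as cell control. ATP read by CellTiter-Glo luminescence after 72 h; CC50 is the 50% cytotoxic concentration.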

[2] = Selectivity index, ratio of CC50 for human RD cells to EC50 for Enterovirus-D68 STL-2014-12 infected in human RD cells to; type: toxicity, cell-based; conditions: for selectivity ratio: RD cells, read-out: Ratio CC50/EC50
Outline: (§1)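 EC50 came from a CPE reduction assay. RD cells (1.5 × 10^4 per well, grown 24 h) were infected with 100 TCID50 of the named strain and given 3-fold dilutions from 0.01 to 200 μM. After 72 h at 37 °C, ATP was read by CellTiter-Glo and normalized to infected and uninfected controls. CC50 came from uninfected cells under the same dilutions, 72 h and ATP readout. SI = CC50/EC50.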

[3] = tested on: enterovirus D68; test: Antiviral activity against Enterovirus-D68 STL-2014-12 infected in human RD cells assessed as reduction in virus induced cytopathic effect by measuring ATP level incubated for 72 hrs by cell titer-glo luminescent cell viability assay; type: functional, organism-based
Outline: (§2)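 RD cells seeded at 1.5 × 10^4/well and grown 24 h, then given 100 TCID50 virus plus compound in 3-fold dilutions (0.01–200 μM). DMSO control. Incubated 37 °C for 72 h; ATP read by CellTiter-Glo luminescence and normalized to uninfected and infected controls. EC50 is the concentration giving 50% CPE reduction. Strains: STL-2014-12, US/KY/14-18953, US/MO/14-18947, Fermon.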

[4] = tested on: enterovirus D68; test: Antiviral activity against Enterovirus-D68 fermon infected in human RD cells assessed as reduction in virus induced cytopathic effect by measuring ATP level incubated for 72 hrs by cell titer-glo luminescent cell viability assay; type: functional, organism-based; conditions: Enterovirus D; outline: as §2
[5] = Selectivity index, ratio of CC50 for human RD cells to EC50 for Enterovirus-D68 US/MO/14-18947 infected in human RD cells; type: toxicity, cell-based; conditions: read-out: Ratio CC50/EC50; outline: as §1
[6] = Selectivity index, ratio of CC50 for human RD cells to EC50 for Enterovirus-D68 US/KY/14-18953 infected in human RD cells; type: toxicity, cell-based; conditions: read-out: Ratio CC50/EC50; outline: as §1
[7] = tested on: enterovirus D68; test: Antiviral activity against Enterovirus-D68 US/KY/14-18953 infected in human RD cells assessed as reduction in virus induced cytopathic effect by measuring ATP level incubated for 72 hrs by cell titer-glo luminescent cell viability assay; type: functional, organism-based; conditions: Enterovirus D, US/KY/14-18953, RD; outline: as §2
[8] = Selectivity index, ratio of CC50 for human RD cells to EC50 for Enterovirus-D68 fermon infected in human RD cells; type: toxicity, cell-based; conditions: read-out: Ratio CC50/EC50; outline: as §1
[9] = tested on: enterovirus D68; test: Antiviral activity against Enterovirus-D68 US/MO/14-18947 infected in human RD cells assessed as reduction in virus induced cytopathic effect by measuring ATP level incubated for 72 hrs by cell titer-glo luminescent cell viability assay; type: functional, organism-based; conditions: Enterovirus D, US/MO/14-18947, RD; outline: as §2
[10] = Enterovirus D, STL-2014-12, RD, 72 h

| SMILES | CC50 [1] | selectivity ratio [2] | EC50 [3, 10] | also measured |
| --- | --- | --- | --- | --- |
| CCc1nc(-c2cnc3ccc(-c4ccc(Cl)cc4)cc3c2)no1 | > 22.2 µM | > 7 | 3020 nM |  |
| CCCCc1ccc(-c2ccc3ncc(-c4noc(CC)n4)cc3c2)cc1 | > 7.4 µM | > 41 | 180 nM |  |
| CCCCc1ccc(-c2ccc3ncc(-c4noc(C)n4)cc3c2)cc1 | > 2.5 µM | > 4 | 590 nM |  |
| CCc1nc(-c2cnc3ccc(-c4ccc(OC)cc4)cc3c2)no1 | > 2.5 µM | > 13 | 190 nM |  |
| Cc1ccc(-c2ccc3ncc(-c4noc(C)n4)cc3c2)cc1 | > 7.4 µM | > 13 | 570 nM |  |
| Cc1ccc(-c2ccc3ncc(-c4noc(C(F)(F)F)n4)cc3c2)cc1 | > 22.2 µM | > 49 | 450 nM |  |
| CCCCc1ccc(-c2ccc3ncc(-c4noc(C(F)(F)F)n4)cc3c2)cc1 | > 7.4 µM | > 39 | 190 nM |  |
| Nc1ccc(-c2ccc3ncc(-c4noc(C(F)(F)F)n4)cc3c2)cn1 | > 2.5 µM | > 14 | 180 nM |  |
| CCc1nc(-c2cnc3ccc(-c4ccc(F)cc4)cc3c2)no1 | > 7.4 µM | > 22 | 330 nM |  |
| FC(F)(F)c1nc(-c2cnc3ccc(-c4ccc(N5CCOCC5)cc4)cc3c2)no1 | > 22.2 µM | > 1 | 33900 nM |  |
| CCCc1ccc(-c2ccc3ncc(C(=O)OCC)cc3c2)cc1 | > 7.4 µM | > 6 | 1290 nM |  |
| CCc1nc(-c2cnc3ccc(-c4ccc(N)nc4)cc3c2)no1 | > 66.7 µM | > 555 | 120 nM |  |
| CCc1nc(-c2cnc3ccc(-c4ccc(C)cc4)cc3c2)no1 | > 7.4 µM | > 12 | 610 nM |  |
| CCc1nc(-c2cnc3ccc(-c4ccc(N)cc4)cc3c2)no1 | > 2.5 µM |  | 100 nM | Ratio CC50/EC50 [2]: > 25 |
| Cl.Nc1ccc(-c2ccc3ncc(-c4noc(C(F)(F)F)n4)cc3c2)cc1 |  |  |  | Ratio CC50/EC50 [2]: > 111; EC50 ([3]; rd): 100 nM; EC50 [4]: 90 nM; selectivity ratio [5]: > 123; selectivity ratio [6]: > 123; EC50 [7]: 90 nM; selectivity ratio [8]: > 123; EC50 [9]: 90 nM |
| Cc1nc(-c2cnc3ccc(-c4ccc(O)cc4)cc3c2)no1 | > 2.5 µM | > 5 | 460 nM |  |
| CCc1ccc(-c2ccc3ncc(-c4noc(C)n4)cc3c2)cc1 | > 7.4 µM | > 16 | 470 nM |  |
| CN(C)c1ccc(-c2ccc3ncc(-c4noc(C(F)(F)F)n4)cc3c2)cc1 | > 22.2 µM | > 16 | 1350 nM |  |
| CCOC(=O)c1cnc2ccc(-c3cccc(N)c3)cc2c1 | > 7.4 µM | > 1 | 6730 nM |  |
| FC(F)(F)c1nc(-c2cnc3ccc(-c4ccc(Cl)cc4)cc3c2)no1 | > 200 µM | > 8 | 24300 nM |  |
| Cc1nc(-c2cnc3ccc(-c4ccc(N)nc4)cc3c2)no1 | > 7.4 µM | > 15 | 510 nM |  |
| CCOC(=O)c1cnc2ccc(-c3ccccc3N)cc2c1 | > 7.4 µM | > 1 | 6260 nM |  |
| Cc1nc(-c2cnc3ccc(-c4ccc(N)cc4)cc3c2)no1 | > 2.5 µM | > 9 | 280 nM |  |
| FC(F)(F)c1nc(-c2cnc3ccc(-c4ccccc4)cc3c2)no1 | > 22.2 µM | > 30 | 750 nM |  |
